Experimental data published in ChEMBL document CHEMBL4725369, “Multicomponent Synthesis, Binding Mode, and Structure-Activity Relationship of Selective Histone Deacetylase 6 (HDAC6) Inhibitors with Bifurcated Capping Groups” (J Med Chem, 2020).
The source made the active and inactive calls. The rule behind the calls is not given here.

Columns and labels:
Histone deacetylase 1 = Histone deacetylase 1 (Homo sapiens, UniProt Q13547); assay: Inhibition of human recombinant HDAC1 using ZMAL (Z-Lys(Ac)-AMC) fluorogenic substrate incubated for 90 mins by fluorescence based assay
[1] = target: T1, Protein deacetylase HDAC6 (Homo sapiens, UniProt Q9UBN7); assay: Inhibition of human recombinant HDAC6 using ZMAL (Z-Lys(Ac)-AMC) fluorogenic substrate incubated for 90 mins by fluorescence based assay
T1 sequence (Q9UBN7 whole entry): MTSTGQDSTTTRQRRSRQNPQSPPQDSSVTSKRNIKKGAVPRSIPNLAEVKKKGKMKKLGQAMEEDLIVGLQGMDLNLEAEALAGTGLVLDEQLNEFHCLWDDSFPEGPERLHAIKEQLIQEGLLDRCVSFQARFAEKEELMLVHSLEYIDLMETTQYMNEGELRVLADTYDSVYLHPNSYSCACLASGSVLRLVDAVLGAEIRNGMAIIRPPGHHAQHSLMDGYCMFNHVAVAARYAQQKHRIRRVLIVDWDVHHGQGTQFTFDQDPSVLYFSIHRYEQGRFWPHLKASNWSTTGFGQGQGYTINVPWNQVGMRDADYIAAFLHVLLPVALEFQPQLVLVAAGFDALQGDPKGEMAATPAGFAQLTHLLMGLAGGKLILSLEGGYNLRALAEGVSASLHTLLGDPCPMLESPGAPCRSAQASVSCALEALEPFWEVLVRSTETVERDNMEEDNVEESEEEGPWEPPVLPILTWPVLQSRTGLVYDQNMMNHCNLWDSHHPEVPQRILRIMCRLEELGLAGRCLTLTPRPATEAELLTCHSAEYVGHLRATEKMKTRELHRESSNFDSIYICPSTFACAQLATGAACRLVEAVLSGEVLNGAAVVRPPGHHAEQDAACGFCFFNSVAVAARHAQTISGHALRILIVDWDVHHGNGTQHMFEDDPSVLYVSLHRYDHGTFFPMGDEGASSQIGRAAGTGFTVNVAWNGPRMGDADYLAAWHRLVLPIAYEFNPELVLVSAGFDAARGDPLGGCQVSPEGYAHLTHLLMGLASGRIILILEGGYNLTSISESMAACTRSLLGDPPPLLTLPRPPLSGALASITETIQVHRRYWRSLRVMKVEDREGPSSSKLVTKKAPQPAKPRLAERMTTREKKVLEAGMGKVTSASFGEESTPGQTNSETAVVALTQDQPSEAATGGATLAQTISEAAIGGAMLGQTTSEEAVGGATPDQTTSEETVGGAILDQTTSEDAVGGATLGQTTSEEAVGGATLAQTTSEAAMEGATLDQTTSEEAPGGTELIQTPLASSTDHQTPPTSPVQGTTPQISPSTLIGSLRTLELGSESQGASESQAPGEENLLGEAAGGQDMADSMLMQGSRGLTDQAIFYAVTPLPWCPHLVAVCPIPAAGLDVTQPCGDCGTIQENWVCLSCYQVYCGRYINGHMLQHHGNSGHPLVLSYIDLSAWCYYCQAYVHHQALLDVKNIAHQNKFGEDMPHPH

Histone deacetylase 2 = Histone deacetylase 2 (Homo sapiens, UniProt Q92769); assay: Inhibition of human recombinant HDAC2 using ZMAL (Z-Lys(Ac)-AMC) fluorogenic substrate incubated for 90 mins by fluorescence based assay
Procedure, shortened: (§1)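 Enzyme was incubated with compound and ZMAL substrate (21.43 μM stock in assay buffer) for 90 min at 37 °C. Trypsin development followed for 30 min at 37 °C, then fluorescence at ex 355/em 460 nm. Duplicates, at least two independent experiments.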

Histone deacetylase 3 = Histone deacetylase 3 (Homo sapiens, UniProt O15379); assay: Inhibition of human recombinant HDAC3 using ZMAL (Z-Lys(Ac)-AMC) fluorogenic substrate incubated for 90 mins by fluorescence based assay; procedure, shortened: as §1
Histone deacetylase 4 = Histone deacetylase 4 (Homo sapiens, UniProt P56524); assay: Inhibition of human recombinant HDAC4 using Boc-Lys-(epsilon-Tfa)-AMC fluorogenic substrate incubated for 90 mins by fluorescence based assay
Procedure, shortened: (§2)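 Human recombinant HDAC4 or HDAC8, 20 ng per well, in Tris-HCl pH 8.0 buffer with 1 mg/mL BSA. Enzyme was preincubated 5 min with inhibitor, then started with Boc-Lys(ε-Tfa)-AMC, 100 μM for HDAC4 or 60 μM for HDAC8. […] Fluorescence ex 355/em 460 nm was read 15 min later.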

Histone deacetylase 8 = target: T2, Histone deacetylase 8 (Homo sapiens, UniProt Q9BY41); assay: Inhibition of human recombinant HDAC8 using Boc-Lys-(epsilon-Tfa)-AMC fluorogenic substrate incubated for 90 mins by fluorescence based assay; procedure, shortened: as §2
T2 sequence (Q9BY41 whole entry): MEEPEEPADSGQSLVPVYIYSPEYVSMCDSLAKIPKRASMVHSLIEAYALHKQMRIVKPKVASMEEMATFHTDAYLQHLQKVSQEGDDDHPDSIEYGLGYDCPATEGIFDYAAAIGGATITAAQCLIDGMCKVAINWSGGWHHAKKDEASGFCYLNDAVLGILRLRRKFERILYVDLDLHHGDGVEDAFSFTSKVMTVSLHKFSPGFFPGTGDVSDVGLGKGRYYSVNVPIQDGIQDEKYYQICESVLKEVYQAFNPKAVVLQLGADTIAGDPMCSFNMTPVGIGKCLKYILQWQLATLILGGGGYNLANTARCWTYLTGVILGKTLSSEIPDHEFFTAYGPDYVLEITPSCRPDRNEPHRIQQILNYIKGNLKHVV

[2] = Intrinsic clearance in human liver microsomes; assay type: ADME, Microsome
[3] = Intrinsic clearance in mouse liver microsomes; assay type: ADME, Microsome
[4] = target: T3, Protein deacetylase HDAC6 (Homo sapiens) (UniProt Q9UBN7); assay: Inhibition of HDAC6 in human HL60 cells assessed as induction of alpha-tubulin acetylation at 2.5 to 5 uM incubated for 24 hrs by immunoblot analysis; assay type: cell-based; details: HL-60, dose microM 2.5-5, time […]
T3 sequence (whole entry): T1 sequence (Q9UBN7 whole entry)

[5] = target: Class 1 histone deacetylase (Homo sapiens) (UniProt Q13547+O15379+Q92769+Q9BY41); assay: Inhibition of class-1 HDAC in human HL60 cells assessed as induction of histone H3 acetylation at 2.5 to 5 uM incubated for 24 hrs by immunoblot analysis; assay type: cell-based; details: HL-60, dose microM 2.5-5, time […]
TALL-1 = assay: Cytotoxicity in human TALL-1 cells assessed as reduction in cell viability incubated for 72 hrs by cell-Titer-Glo luminescent cell viability assay; assay type: cell-based; details: TALL-1, 72 h
Procedure, shortened: (§3)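 Leukaemia lines kept in RPMI 1640 with 20% FCS (SUP-B15 in McCoy's 5A with 20% FCS). Compound dispensed digitally at increasing concentrations from 1 μM to 50 μM. Viability read by CellTiter-Glo luminescence after 72 h. Raw data were normalized to controls and IC50 was fitted by sigmoid nonlinear regression.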

CCRF-HSB-2 [6] = assay: Cytotoxicity in human CCRF-HSB-2 cells assessed as reduction in cell viability incubated for 72 hrs by cell-Titer-Glo luminescent cell viability assay; assay type: cell-based; details: CCRF-HSB-2, 72 h; procedure, shortened: as §3
MOLT-4 = assay: Cytotoxicity in human MOLT-4 cells assessed as reduction in cell viability incubated for 72 hrs by cell-Titer-Glo luminescent cell viability assay; assay type: cell-based; details: MOLT-4, 72 h
Procedure, shortened: (§4)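 Cells were exposed in 384-well format to a digitally dispensed concentration series of 1–50 μM. Viability was read by CellTiter-Glo luminescence after 72 h. Data were normalized to controls, and IC50 came from nonlinear regression of a sigmoid dose curve. K562 was maintained in RPMI 1640 with 10% FCS at 37 °C and 5% CO2. MOLT-4 was maintained in RPMI 1640 with 20% FCS.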

Jurkat = assay: Cytotoxicity in human Jurkat cells assessed as reduction in cell viability incubated for 72 hrs by cell-Titer-Glo luminescent cell viability assay; assay type: cell-based; procedure, shortened: as §3
SUP-B15 = assay: Cytotoxicity in human SUP-B15 cells assessed as reduction in cell viability incubated for 72 hrs by cell-Titer-Glo luminescent cell viability assay; assay type: cell-based; details: SUP-B15, 72 h; procedure, shortened: as §3
K562 = assay: Cytotoxicity in human K562 cells assessed as reduction in cell viability incubated for 72 hrs by cell-Titer-Glo luminescent cell viability assay; assay type: cell-based; details: K562, 72 h; procedure, shortened: as §4
HL-60 [7] = assay: Induction of apoptosis in human HL-60 cells at 2.5 to 5 uM incubated for 24 hrs by Annexin V and PI staining based FACS analysis; assay type: cell-based; details: hl-60, 24 h, dose 2.5-5 µM
Procedure, shortened: (§5)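 HL60 cells in RPMI 1640 with 10% FCS at 37°C, 5% CO2. Cells were exposed to test compound at 2.5 or 5 μM, alone or combined with bortezomib, for 24 h. Annexin V/propidium iodide staining was read by FACS; n=3, with paired two-tailed Student's t-test.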

HL-60 [8] = assay: Potentiation of bortezomib-induced apoptosis in human HL-60 cells assessed as increase in number of late apoptotic/dead cells at 2.5 to 5 uM incubated for 24 hrs in presence of 0.6 to 1.2 nM bortezomib- by Annexin V and PI staining based FACS analysis; assay type: functional, cell-based; details: dose microM 2.5-5, time […]; procedure, shortened: as §5
CCRF-HSB-2 [9] = assay: Cytotoxicity in human CCRF-HSB-2 cells assessed as reduction in cell viability at 2.5 to 5 uM incubated for 72 hrs by cell-Titer-Glo luminescent cell viability assay; assay type: cell-based; details: ccrf-hsb-2, 72 h, dose 2.5-5 µM
Procedure, shortened: (§6)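 HSB-2 cells in RPMI 1640 with 20% FCS on a semi-automated combination platform. Test compound was fixed at 2.5 or 5 μM, alone or with chemotherapeutics and glucocorticoids dispensed at 10 nM-25 μM. Viability read by CellTiter-Glo luminescence after 72 h.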

CCRF-HSB-2 [10] = assay: Potentiation of epirubicin-induced cytotoxicity in human CCRF-HSB-2 cells assessed as reduction in cell viability at 2.5 to 5 uM incubated for 72 hrs in presence of 10 nM epirubicin1 by cell-Titer-Glo luminescent cell viability assay; assay type: functional, cell-based; details: dose microM 2.5-5, time 72.0 hrs; procedure, shortened: as §6
CCRF-HSB-2 [11] = assay: Potentiation of […]-induced cytotoxicity in human CCRF-HSB-2 cells assessed as reduction in cell viability at 2.5 to 5 uM incubated for 72 hrs in presence of 10 nM daunorubicin by cell-Titer-Glo luminescent cell viability assay; assay type: functional, cell-based; details: dose microM 2.5-5, time 72.0 hrs; procedure, shortened: as §6

Sequence of Histone deacetylase 1 (Q13547 whole entry): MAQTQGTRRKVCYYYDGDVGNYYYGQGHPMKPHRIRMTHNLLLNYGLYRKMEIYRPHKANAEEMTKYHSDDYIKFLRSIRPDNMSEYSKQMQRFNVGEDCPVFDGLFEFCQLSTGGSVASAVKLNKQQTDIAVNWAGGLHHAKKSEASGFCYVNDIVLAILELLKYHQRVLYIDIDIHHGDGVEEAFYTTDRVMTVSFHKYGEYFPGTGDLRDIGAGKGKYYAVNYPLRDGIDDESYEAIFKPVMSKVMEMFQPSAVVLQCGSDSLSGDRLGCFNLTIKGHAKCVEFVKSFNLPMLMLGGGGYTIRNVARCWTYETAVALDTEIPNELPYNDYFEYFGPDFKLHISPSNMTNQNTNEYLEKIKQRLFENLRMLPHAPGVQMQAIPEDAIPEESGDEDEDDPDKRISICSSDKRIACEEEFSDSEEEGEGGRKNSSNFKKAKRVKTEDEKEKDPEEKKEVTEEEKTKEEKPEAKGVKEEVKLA
Sequence of Histone deacetylase 3 (O15379 whole entry): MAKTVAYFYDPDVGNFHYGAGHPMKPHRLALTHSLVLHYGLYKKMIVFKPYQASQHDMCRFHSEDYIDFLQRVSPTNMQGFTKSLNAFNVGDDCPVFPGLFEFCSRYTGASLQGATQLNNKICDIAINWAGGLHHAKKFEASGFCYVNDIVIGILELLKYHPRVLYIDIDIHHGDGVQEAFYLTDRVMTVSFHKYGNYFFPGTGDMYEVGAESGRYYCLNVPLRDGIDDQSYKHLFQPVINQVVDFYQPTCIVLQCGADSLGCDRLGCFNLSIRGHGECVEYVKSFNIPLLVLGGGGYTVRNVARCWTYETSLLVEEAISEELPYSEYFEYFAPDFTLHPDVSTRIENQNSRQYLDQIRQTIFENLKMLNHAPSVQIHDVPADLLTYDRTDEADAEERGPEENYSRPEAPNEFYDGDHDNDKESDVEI
Sequence of Histone deacetylase 4 (P56524 whole entry): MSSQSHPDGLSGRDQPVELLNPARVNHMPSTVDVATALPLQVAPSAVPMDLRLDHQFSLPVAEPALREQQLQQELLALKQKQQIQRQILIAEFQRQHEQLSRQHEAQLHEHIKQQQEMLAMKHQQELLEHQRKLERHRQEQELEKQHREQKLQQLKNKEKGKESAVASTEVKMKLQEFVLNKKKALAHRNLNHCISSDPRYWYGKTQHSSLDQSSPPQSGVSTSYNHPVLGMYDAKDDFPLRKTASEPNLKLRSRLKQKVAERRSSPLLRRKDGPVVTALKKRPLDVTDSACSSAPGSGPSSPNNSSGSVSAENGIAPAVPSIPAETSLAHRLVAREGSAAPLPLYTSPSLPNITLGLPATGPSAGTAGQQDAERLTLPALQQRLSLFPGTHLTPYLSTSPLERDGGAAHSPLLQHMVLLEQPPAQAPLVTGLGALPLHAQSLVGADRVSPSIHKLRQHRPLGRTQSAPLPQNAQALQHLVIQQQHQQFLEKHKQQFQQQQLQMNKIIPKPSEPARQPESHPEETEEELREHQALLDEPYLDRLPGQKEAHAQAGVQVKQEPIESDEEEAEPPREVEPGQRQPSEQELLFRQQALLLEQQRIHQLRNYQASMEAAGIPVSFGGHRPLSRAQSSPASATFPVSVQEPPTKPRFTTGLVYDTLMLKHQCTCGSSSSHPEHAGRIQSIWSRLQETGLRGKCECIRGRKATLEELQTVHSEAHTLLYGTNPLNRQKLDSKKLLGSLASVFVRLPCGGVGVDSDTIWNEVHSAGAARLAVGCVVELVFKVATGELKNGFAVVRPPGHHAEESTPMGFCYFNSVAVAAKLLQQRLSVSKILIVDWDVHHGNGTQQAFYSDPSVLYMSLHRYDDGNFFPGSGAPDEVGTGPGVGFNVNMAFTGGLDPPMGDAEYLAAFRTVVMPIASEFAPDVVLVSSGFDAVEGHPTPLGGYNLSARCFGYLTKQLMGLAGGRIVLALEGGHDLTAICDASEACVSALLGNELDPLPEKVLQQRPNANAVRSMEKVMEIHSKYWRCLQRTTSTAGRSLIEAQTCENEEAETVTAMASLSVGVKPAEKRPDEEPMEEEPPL
Sequence of Histone deacetylase 2 (Q92769 whole entry): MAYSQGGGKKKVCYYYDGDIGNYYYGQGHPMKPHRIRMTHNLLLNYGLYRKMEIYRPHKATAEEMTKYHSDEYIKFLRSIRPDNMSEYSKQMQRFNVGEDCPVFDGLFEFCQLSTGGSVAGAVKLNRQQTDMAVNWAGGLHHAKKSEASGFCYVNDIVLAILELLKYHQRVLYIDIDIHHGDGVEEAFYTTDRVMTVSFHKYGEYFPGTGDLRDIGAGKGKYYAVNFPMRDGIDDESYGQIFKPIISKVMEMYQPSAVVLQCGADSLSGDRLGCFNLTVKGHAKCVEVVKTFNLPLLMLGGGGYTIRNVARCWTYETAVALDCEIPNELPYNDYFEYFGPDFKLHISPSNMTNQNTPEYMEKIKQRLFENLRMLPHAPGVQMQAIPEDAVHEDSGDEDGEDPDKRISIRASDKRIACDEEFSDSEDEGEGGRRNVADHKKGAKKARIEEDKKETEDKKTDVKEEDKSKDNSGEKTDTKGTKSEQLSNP

| Compound | IC50 (Histone deacetylase 1) | IC50 [1] | also measured |
| --- | --- | --- | --- |
| O=C(NO)c1ccc(CNCc2nnnn2C2CCCCC2)cc1 | 2.06 µM | 0.12 µM | – |
| O=C(NO)c1ccc(CN(Cc2nnnn2C2CCCCC2)C(=O)c2ccccc2)cc1 | 2.37 µM | 0.07 µM | – |
| O=C(NO)c1ccc(CNCc2nnnn2Cc2ccccc2)cc1 | 2.45 µM | 0.1 µM | – |
| CCCCC(NCc1ccc(C(=O)NO)cc1)c1nnnn1Cc1ccccc1 (stereo not drawn) | 2.01 µM | 0.12 µM | – |
| O=C(NO)c1ccc(CN(Cc2nnnn2Cc2ccccc2)C(=O)c2ccccc2)cc1 | 1.24 µM | 0.03 µM | – |
| Cc1cc(C)cc(C(=O)N(Cc2ccc(C(=O)NO)cc2)Cc2nnnn2Cc2ccccc2)c1 | 0.9 µM | 0.08 µM | – |
| Cc1ccccc1C(=O)N(Cc1ccc(C(=O)NO)cc1)Cc1nnnn1C1CCCCC1 | 3.03 µM | 0.06 µM | – |
| CC(C)(C)n1nnnc1CNCc1ccc(C(=O)NO)cc1 | 8.24 µM | 0.33 µM | – |
| O=C(NO)c1ccc(CN(Cc2nnnn2Cc2ccccc2)C(=O)c2ccccc2C(F)(F)F)cc1 | 5.18 µM | 0.03 µM | IC50 (Histone deacetylase 2): 2.26 µM; IC50 (Histone deacetylase 3): 8.48 µM; IC50 (Histone deacetylase 4): 55.4 µM; IC50 (Histone deacetylase 8): 14.7 µM; CLint [2]: 30 µL/min/mg; CLint [3]: 26 µL/min/mg; inhibition [4]: Active; inhibition [5]: inactive; IC50 (TALL-1): 49.4 µM; IC50 (CCRF-HSB-2 [6]): 51.8 µM; IC50 (MOLT-4): 42.4 µM; IC50 (Jurkat): 32.1 µM; IC50 (SUP-B15): 22.5 µM; IC50 (K562): 41.6 µM; Activity (HL-60 [7]): Non-Toxic; Activity (HL-60 [8]): Active; Activity (CCRF-HSB-2 [9]): Non-Toxic; Activity (CCRF-HSB-2 [10]): Active; Activity (CCRF-HSB-2 [11]): Active |
| CC(C)c1ccc(C(=O)N(Cc2ccc(C(=O)NO)cc2)Cc2nnnn2Cc2ccccc2)cc1 | 1.78 µM | 0.32 µM | – |
| O=C(NO)c1ccc(CNC(c2ccccc2)c2nnnn2Cc2ccccc2)cc1 (stereo not drawn) | 3.37 µM | 0.1 µM | – |
| O=C(NO)c1ccc(CNC(c2ccccc2)c2nnnn2C2CCCCC2)cc1 (stereo not drawn) | 4.06 µM | 0.12 µM | – |
